Hits are enriched below; roughly 2.6% of the tested compounds scored in any of these assays.
esBAF inh: inhibitors of esBAF chromatin remodeling in mouse ES cells; AID 602393; reporter increase, % at 12.5 µM; 350,000 tested, 2% active; Bmi1-luciferase knock-in reporter, 24 h; 100% = twice the neutral-well signal; in the data active = activation above about 40%;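 note: 0% = median of the plate's neutral control wells and 100% = double that signal; a rise in the Bmi1 reporter signal indicates esBAF inhibition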
ARFGAP1 inhibitor: inhibits rat ARF GTPase activating protein 1 | Q62848 | Arfgap1-stimulated ARF1 GTP hydrolysis, GDP FP detection | inhibition, % at 16.5 µM | 360,000 tested, 0.26% active | AID 651572;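 active = inhibition above a per-plate limit, mean inhibition of low control wells plus 3 SD, cut at about 25% in these data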;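 note: 0% = DMSO wells with enzyme and 100% = wells lacking Arfgap1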
Target sequence (Q62848 1-136 limits assumed): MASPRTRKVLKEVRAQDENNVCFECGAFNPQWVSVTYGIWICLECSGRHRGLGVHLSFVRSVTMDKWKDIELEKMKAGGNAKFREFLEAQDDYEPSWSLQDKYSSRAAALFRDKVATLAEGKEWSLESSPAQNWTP
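Material: truncated rat Arfgap1 GAP domain; Incubation: compound-enzyme preincubation 20 min, reaction 120 min, detection 60 min, 25 °C; Read-out: percent inhibition of Arfgap1-stimulated GTP hydrolysis; Technique: FP, GDP Alexa 633 tracer displaced from anti-GDP antibody, 620/688 nm; Controls: No-Arfgap1 wells (100%) versus DMSO full-reaction wells (0%); Replication: single well per compound.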
SMARCA2 act: activators of SMARCA2 function. MG213 cells, MMTV-luciferase reporter, dexamethasone, overnight. activation, % at 9.1 µM. 370,000 tested, 1% active. AID 652017; in the data active = activation above about 7.8%;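 note: 0% = vehicle wells and 100% = reference activator wells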
ASAP1 inh: ASAP1 ArfGAP inhibition; Q9ULH1; ASAP1-stimulated ARF1 GTP hydrolysis, GDP FP detection; inhibition, % at 16.5 µM; 360,000 tested, 0.19% active; in the data active = inhibition above about 25%;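 note: 0% = vehicle with enzyme and substrate and 100% = no enzyme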
Target sequence (Q9ULH1 325-724 limits assumed): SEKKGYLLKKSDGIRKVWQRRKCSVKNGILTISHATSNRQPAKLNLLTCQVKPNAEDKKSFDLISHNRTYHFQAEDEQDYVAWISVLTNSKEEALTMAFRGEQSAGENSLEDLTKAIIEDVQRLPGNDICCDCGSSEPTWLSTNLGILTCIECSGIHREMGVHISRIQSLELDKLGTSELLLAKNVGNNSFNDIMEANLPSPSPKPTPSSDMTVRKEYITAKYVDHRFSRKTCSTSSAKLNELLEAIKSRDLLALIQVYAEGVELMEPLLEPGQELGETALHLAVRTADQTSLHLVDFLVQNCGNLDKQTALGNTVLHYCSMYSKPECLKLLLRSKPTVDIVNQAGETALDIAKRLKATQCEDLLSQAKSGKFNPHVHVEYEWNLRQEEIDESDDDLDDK
SMARCA2 act conf: confirmation of SMARCA2 (BRM) function activators; shares compounds with SMARCA2 act; MG213 cells, MMTV-luciferase with dexamethasone, luminescence, overnight; MG213 cells expressing E1A, Rb sequestered; DMSO wells 0%, reference activator 100%; activation, % at 9.1 µM; 3,500 tested, 30% active;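 active = activation above its plate's cutoff, the mean activation of tested wells plus 3 SD, cut at about 7.9% in these data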
GAL4-VP16 Luc: counter-screen for SMARCA2 activators: GAL4-VP16 luciferase reporter activation | shares compounds with SMARCA2 act | HEK293 GAL4-VP16 pG5luc reporter, luciferase luminescence; scaled: DMSO wells 0%, SAHA wells 100% | activation, % at 9.1 µM | 3,500 tested, 41% active;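 active = activation above the solvent-only control well mean plus 3 SD, averaged across control plates, cut at about 5.2% in these data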
Active calls of the source: *; x = not tested or not shown; ! = not active in a repeat.

SMILES	esBAF inh	ARFGAP1 inhibitor	SMARCA2 act	ASAP1 inh	SMARCA2 act conf	GAL4-VP16 Luc
Cc1ccc(Cc2c(-c3cccc(Br)c3)nc3ccc(C)cn23)cc1	x	4	6	-3	x	x
CNc1nc(C)nc(-c2ccccc2O)n1	9	4	8.7*	-1	8	5.1*
O=C(CC1NC2CCCCC2NC1=O)Nc1ccc2c(c1)OCO2 (stereo not drawn)	-6	23	11*	-5	-1	0
Cc1ccc2nc(-c3ccc(SCC(=O)N4CCc5ccccc54)nc3)[nH]c2c1	x	-4	9.1*	11	12*	13*
COc1ccc(-c2nc(N)ncc2-c2ccc(OC)c(OC)c2)c(O)c1	-5	-5	8.1*	3	7	1
CCOC(=O)CSc1nc(C)c(C(C)=O)cc1C#N	7	1	8.2*	-3	2	0
Cc1cc(C)cc(OCc2nc(-c3cccnc3)no2)c1	x	-2	1	10	x	x
O=C(C[C@@H]1C[C@H]2c3cc(NC(=O)C4CCC4)ccc3O[C@H]2[C@H](CO)O1)NCc1ccncc1	-2	x	x	x	x	x
c1cc(-c2cc3cc4c(cc3cn2)OCO4)cs1	77*	3	8.9*	-10	3	7.9*
COc1ccccc1NS(=O)(=O)c1cccc(NC(=O)c2cc3ccccc3oc2=O)c1	x	1	8.1*	-5	4	9.5*
COc1ccc(/C=C/C(=O)NC(=S)Nc2ccc(S(=O)(=O)Nc3nccnc3OC)cc2)cc1	x	15	13*	16	1	1
O=c1cc2[nH]c3ccccc3c(=O)n2nc1-c1ccccc1	9	2	8.7*	-8	9.5*	6.2*
c1ccc2c(c1)Cc1cc3ccccc3nc1-2	11	0	8.8*	8	13*	10*
CCCCCCCCNc1nc(Cl)nc(NCc2ccco2)n1	x	4	11*	-15	0	0
CCCC(=Nc1ccc(N)cc1)C1=C(O)C(C(=O)OC)C(C)(C)CC1=O (stereo not drawn)	19	-8	8.2*	-6	-3	3
CC(C)C(=O)Nc1ccc2c(c1)C(=O)N(C)[C@H]1CC[C@H](CC(=O)NCc3ccc(F)cc3)O[C@@H]1CO2	1	x	x	x	x	x
O=C(OCCc1ccccn1)c1cccc([N+](=O)[O-])c1	18	-7	8.2*	15	3	3
CC(C)C1N=C2c3ccccc3N=C(SCC(=O)NCCc3ccc(S(N)(=O)=O)cc3)N2C1=O (stereo not drawn)	1	-7	9.4*	5	-2	-1
Cc1cccc(NC(=O)c2ccccc2Br)n1	37	-3	3	8	x	x
Cc1ccccc1OCc1csc(N)n1	x	-10	-6	0	x	x
O=C(c1cnccn1)N1CC[C@@H]2[C@@H](CO)Nc3ccc(C#Cc4cccnc4)cc3[C@@H]21	-1	x	x	x	x	x
O=[N+]([O-])c1ccccc1N/N=C\c1ccccc1F	63*	6	9.1*	-6	8.9*	14*
COCc1nc2ccccc2n1Cc1ccccc1	22	-8	2	-11	x	x
COCC(=O)Nc1ccc2c(c1)[C@H]1C[C@H](CC(=O)NCc3ccc(OC)cc3)O[C@H](CO)[C@H]1O2	-1	x	x	x	x	x
Nc1c(C(=O)c2ccc(Br)cc2)oc2ccccc12	x	9	2	1	x	x
SMILES	esBAF inh	ARFGAP1 inhibitor	SMARCA2 act	ASAP1 inh	SMARCA2 act conf	GAL4-VP16 Luc
O=C(CC1CC1)Nc1ccc2c(c1)[C@@H]1C[C@H](CC(=O)N3CCCCC3)O[C@@H](CO)[C@@H]1O2	2	x	x	x	x	x
Brc1ccc2nc(-c3ccco3)c(Cc3ccccc3)n2c1	9	-4	10*	7	7	1
Cc1ccc(-c2nc(-c3ccncc3)no2)cc1	1	-3	4	-1	x	x
COc1cc2c(C#N)c(N3CCN(C)CC3)nc(N)c2c(N)n1	x	12	1	-1	x	x
O=C1CCC(C(=O)N2CCCCCC2)CN1Cc1cccc(C(F)(F)F)c1 (stereo not drawn)	-4	7	9.2*	3	0	-1
C[C@H](CO)N1C[C@H](C)[C@@H](CN(C)C(=O)Nc2ccccc2)OCCCC[C@H](C)Oc2ccc(NC(=O)Nc3ccccc3)cc2C1=O	15	x	x	x	x	x
CN(C(=O)COC(=O)Cc1c(F)cccc1Cl)c1c(N)n(Cc2ccccc2)c(=O)[nH]c1=O	-7	-18	9.4*	1	-2	3
CCN(C[C@H]1N[C@@](Cc2ccccc2)(C(=O)OC)[C@H]2C(=O)N(Cc3ccccc3)C(=O)[C@@H]12)C(=O)NC(C)C	-1	9	9.2*	-10	-4	1
C[C@@H]1CN([C@H](C)CO)C(=O)c2cc(C3=CCCCC3)cnc2O[C@H]1CN(C)Cc1cccnc1	0	x	x	x	x	x
COc1cccc(/C=C/c2ccc3cccc(O)c3n2)c1	-62	17	14*	7	-3	23*
COCC(=O)Nc1ccc2c(c1)C(=O)N(C)[C@H]1CC[C@@H](CC(=O)NCc3cccc(F)c3)O[C@@H]1CO2	-4	x	x	x	x	x
CN1CCN(C(=O)C[C@H]2CC[C@@H]3[C@H](COC[C@@H](O)CN3C(=O)C3CCOCC3)O2)CC1	-3	x	x	x	x	x
O=C(C1=C(O)C(=O)N(c2nccs2)C1c1ccccc1)c1cc2ccccc2o1 (stereo not drawn)	x	2	14*	9	-1	3
C/C=C/c1cnc2c(c1)C(=O)N([C@H](C)CO)C[C@@H](C)[C@H](CN(C)C(=O)NC1CCCC1)O2	4	x	x	x	x	x
O=c1cc(-c2ccc(O)c(O)c2)oc2ccc3ccccc3c12	x	-2	8.2*	-3	-7	5.2*
CC(C)c1cccc(-c2csc(C(O)c3ccco3)n2)c1 (stereo not drawn)	54*	-6	9.2*	4	6	4
CC(C)NC(=O)Nc1ccc2c(c1)CC(=O)N([C@@H](C)CO)C[C@H](C)[C@@H](CN(C)C(=O)Nc1cccc3ccccc13)O2	-5	x	x	x	x	x
C=CCn1cnc2c(c1=O)c1nc3ccccc3nc1n2/N=C/c1cccc(OC)c1OC	18	2	8.2*	4	-4	4
COCCNC(=O)C[C@@H]1CC[C@H]2[C@@H](COC[C@H](O)CN2C(=O)Nc2ccc3c(c2)OCO3)O1	4	x	x	x	x	x
COc1ccc(S(=O)(=O)Nc2ccc3c(c2)C(=O)N([C@@H](C)CO)C[C@H](C)[C@@H](CN(C)S(=O)(=O)c2cn(C)cn2)OCCCC[C@H](C)O3)cc1	-4	x	x	x	x	x
CN(Cc1nccs1)C(=O)c1cc(COc2cccc3cnccc23)on1	-13	4	-4	9	x	x
CO[C@@H]1CN(C)C(=O)c2ccc(NC(=O)c3ccc4c(c3)OCO4)cc2OC[C@@H](C)N(Cc2ccc3c(c2)OCO3)C[C@H]1C	16	x	x	x	x	x
NS(=O)(=O)c1ccc2nc(NC(=O)c3ccc(Br)o3)sc2c1	x	12	8.3*	0	1	4
O=C(Nc1nnc(-c2ccccc2SCc2ccccc2F)s1)Nc1ccccc1F	-5	9	8.3*	-1	2	2
COc1ccc(-c2cn3cccc(C)c3n2)cc1Br	99*	10	10*	-4	7	14*
CCOCCCNC(=O)/C(C#N)=C/c1ccc([N+](=O)[O-])o1	1	11	12*	-8	-16	2

Screening data as filed in PubChem BioAssay.
